NadD inh: inhibitors of Staphylococcus aureus NadD; actives 0.78% (n = 360,000); purified NadD enzyme, colorimetric absorbance read-out; inhibition, % at 20 µM; in the data active = inhibition above about 26%
ABHD5 PLIN5 PPI: blocks binding of human ABHD5 to perilipin-5. actives 0.78% (n = 360,000). Split G. princeps luciferase complementation, luminescence, 4 h. Q00G26+Q8WTS1. inhibition, % at 4 µM. AID 602281;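 active = inhibition above the mean inhibition across every tested compound plus 3 SD, cut at about 22% in these data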
Xi reactivation: reactivates the inactive X chromosome in mouse fibroblasts; XiGFP mouse fibroblasts, % GFP-positive cells imaging, 3 d; cells co-treated with 5-aza-dC sensitizer; scaled so ellipticine positive control = 100%; activation, % at 7.58 µM; actives 0.055% (n = 360,000);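 active = mean normalized replicate activation at least 10% and every replicate at or above 10%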
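System: SV40-immortalized XiGFP fibroblast cells, line 68-5-11 / Incubation: 3-day compound exposure, then 15 min fixation at room temperature / Compound: single concentration per compound, delivered by pin transfer / Buffer or medium: DMEM plus 5-aza-dC sensitizer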
Rpn11 block: Rpn11 (human) deubiquitinase inhibition. O00487. human 26S proteasome, Ub4-pepOG fluorescence polarization; 20S core pre-blocked with epoxomicin. inhibition, % at 20 µM. actives 0.59% (n = 360,000). AID 588493;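 active = inhibition at 20 µM, scaled to each plate's controls, above about 33%, limit read from the data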
Rin1 Abl inh: human Rin1-Abl interaction inhibition; P00519+Q13671; TR-FRET Rin1/Abl binding, biochemical; inhibition, % at 7.35 µM; actives 0.4% (n = 360,000); AID 588664; in the data active = inhibition above about 5%, passing the limit was not always enough
NadD conf: confirmation of Staphylococcus aureus NadD inhibitors; shares compounds with NadD inh; purified S. aureus NadD, colorimetric enzyme assay; inhibition, % at 20 µM; actives 13% (n = 2,000); AID 624309; in the data active = inhibition mostly above about 42%, no sharp cut-off; inactive = mostly below about 42%
Large screens that a line does not name were inactive (follow-up assays come after a bar, where shown). An excerpt weighted towards active compounds, which were near 1.9% of everything screened.

COc1cccc(C2c3c(-c4cc(Cl)c(C)cc4O)n[nH]c3C(=O)N2Cc2cccnc2)c1 (stereo unspecified)	NadD inh 47.1 (no result: Xi reactivation) | NadD conf 43.4
Cc1ccc(-c2cc(C(=O)Nc3sc4c(c3C(=O)NCc3ccco3)CCC4)[nH]n2)c(O)c1	NadD inh 36 | NadD conf inactive
COc1ccc(-c2ccc3[nH]c4c(c3c2)CCN2C[C@@H]([C@H](C)OC(=O)Nc3cc(Cl)cc(Cl)c3)[C@@H](N(C)C(=O)Nc3cc(Cl)cc(Cl)c3)C[C@@H]42)cc1	NadD inh 37.6 | NadD conf inactive
Cc1ccc(-c2cc(-c3ccccc3Cl)c(C#N)c(N)n2)o1	NadD inh 68 (no result: Xi reactivation) | NadD conf 57
Cc1ccc(NC(=O)C(C)OC(=O)c2cc(=O)[nH]c3ccccc23)cc1S(=O)(=O)N1CCOCC1 (stereo unspecified)	NadD inh 35 | NadD conf inactive
O=C(O)c1cccc(NC(=S)NC(=O)c2ccc(-c3ccccc3)cc2)c1	none
COc1ccc(-c2csc(-n3ncc(-c4ccccn4)c3N)n2)cc1	none
O=C(NC1CCCC1)[C@H]1[C@H](CO)[C@H]2Cn3c(ccc(-c4ccccc4)c3=O)[C@@H]1N2CC1CC1	none (no result: NadD inh, ABHD5 PLIN5 PPI, Rpn11 block, Rin1 Abl inh)
CCNc1sc(C(=O)c2cccs2)c(N)c1-c1nc2ccccc2s1	NadD inh 30.2 (no result: Xi reactivation) | NadD conf inactive
COc1ccc(/C=C/C(=O)c2nc3ccccc3n2CC(=O)c2ccc(OC)cc2)cc1	NadD inh 30.0 (no result: Xi reactivation) | NadD conf inactive
CC(=O)N1[C@@H]2Cn3c(ccc(-c4ccc(F)cc4)c3=O)[C@H]1[C@@H](C(=O)N(C)C)[C@@H]2CO	none (no result: NadD inh, ABHD5 PLIN5 PPI, Rpn11 block, Rin1 Abl inh)
Cc1ccc(-c2cc(-c3ccccc3)c(C#N)c(N)n2)o1	NadD inh 41 (no result: Xi reactivation) | NadD conf inactive
CCCN(CCC)CC(O)Cn1cc(/C=C/C(=O)c2cccs2)c2ccccc21 (stereo unspecified)	none (not shown: Rpn11 block)
CNC[C@H]1OCCCC[C@@H](C)Oc2ccc(NC(=O)c3ccccc3)cc2C(=O)N([C@@H](C)CO)C[C@@H]1C	none (no result: NadD inh, ABHD5 PLIN5 PPI, Rpn11 block, Rin1 Abl inh)
C[C@@H]1CN([C@H](C)CO)C(=O)c2cc(C#CC3CC3)cnc2O[C@H]1CN(C)C(=O)C1CCCCC1	none (no result: NadD inh, ABHD5 PLIN5 PPI, Rpn11 block, Rin1 Abl inh)
CCCc1nc2nc(C)c(NS(=O)(=O)c3ccc(CC(C)C)cc3)c(=O)n2[nH]1	none
COc1cc(CN2CC3(CCN(C(=O)CN4CCOCC4)CC3)c3c(n(C)c4cc(OC)ccc34)[C@@H]2CO)cc(OC)c1	none (no result: NadD inh, ABHD5 PLIN5 PPI, Rpn11 block, Rin1 Abl inh)
O=C1CN(S(=O)(=O)Cc2ccccc2)C[C@H]2[C@@H](c3ccc(C#Cc4cccnc4)cc3)[C@@H](CO)N12	none (no result: NadD inh, ABHD5 PLIN5 PPI, Rpn11 block, Rin1 Abl inh)
Cc1cc(O)c(-c2cc(C(=O)Nc3sc4c(c3C(=O)NCc3ccco3)CCC4)[nH]n2)cc1C	NadD inh 36 | NadD conf inactive
C[C@H]1CN([C@@H](C)CO)C(=O)Cc2cc(NC(=O)CCCN(C)C)ccc2O[C@@H]1CN(C)C(=O)NC1CCCCC1	none (no result: NadD inh, ABHD5 PLIN5 PPI, Rpn11 block, Rin1 Abl inh)
C/C=C/c1cccc(-c2nc(C(=O)NC3CCC3)cc3c2[C@@H](CCO)N([S@](=O)C(C)(C)C)C3)c1	none (no result: NadD inh, ABHD5 PLIN5 PPI, Rpn11 block, Rin1 Abl inh)
COc1ccc(-n2c(=S)[nH]c3c(sc(=S)n3-c3ccccc3)c2=O)c(OC)c1	NadD inh 30 | NadD conf inactive
CNC[C@H]1Oc2ncccc2C(=O)N(C)C[C@H]1C	none (no result: NadD inh, ABHD5 PLIN5 PPI, Rpn11 block, Rin1 Abl inh)
C[C@H]1CN([C@@H](C)CO)C(=O)Cc2cc(NS(=O)(=O)c3cn(C)cn3)ccc2O[C@H]1CN(C)CC1CCCCC1	none (no result: NadD inh, ABHD5 PLIN5 PPI, Rpn11 block, Rin1 Abl inh)
Cc1cc(C)c2c(n1)sc1c(=O)[nH]c(SCc3ccccc3)nc12	NadD inh 29.1 (no result: Xi reactivation) | NadD conf inactive
O=C(N/N=C/C=C/c1ccc([N+](=O)[O-])cc1)C1COc2ccccc2O1 (stereo unspecified)	none
CC(=O)Nc1ccc(S(=O)(=O)N2CCN(C(=O)C3COc4ccccc4O3)CC2)cc1 (stereo unspecified)	none
O=C(CC1Nc2ccccc2NC1=O)Nc1ccc2c(c1)OCO2 (stereo unspecified)	none
